# Screening results as filed in PubChem.
# KCNQ1 inh = inhibitors of human KCNQ1 channel, primary screen, cell-based, thallium flux, high-throughput. CHO-K1 KCNQ1, FluxOR thallium flux fluorescence; stronger effect = higher value. B-score at 10 µM. 310,000 compounds, 1.3% hits;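 active means compounds whose thallium flux B-score, printed positive for inhibition, exceeds three library SD while starting fluorescence stays within three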;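 further: channel opened by potassium depolarization with thallium stimulus after 20 min compound exposure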
# KCNQ1 act = potentiators or activators of KCNQ1 channel, primary screen, cell-based, thallium flux, high-throughput; CHO-K1 KCNQ1, thallium flux FluxOR fluorescence; stronger effect = higher value; AID 2648, 2010; 310,000 compounds, 0.35% hits; B-score at 10 µM; Potassium voltage-gated channel subfamily KQT member 1 (Homo sapiens), P51787;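 active means fluorescence ratio B-score, a plate-corrected score, at least three library SD, with initial intensity B-score within 5 SD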
#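 assay system = CHO-K1 cells stably expressing KCNQ1 | medium = assay buffer, equal DMSO in all wells | timing = 37 °C overnight plating, 90-min dark dye load, 20-min compound pretreatment | measured by = kinetic FluxOR thallium fluorescence, 10-s 1-Hz baseline, 110-s post-stimulus read | measure = fluorescence change relative to baseline, converted to B score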
# KCNK9 inh = KCNK9 potassium channel inhibitors, primary screen, HEK293 cells, thallium flux | 310,000 compounds, 1.2% hits | Potassium channel subfamily K member 9 (Homo sapiens), Q9NPC2 | AID 488922, 2010 | FluxOR thallium flux fluorescence; stronger effect = lower value | B-score at 10 µM;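 active means ratio B-score over 3 SD below the library mean, with starting fluorescence within 5 SD of its mean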;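 further: negative B-score means less thallium flux so channel inhibition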
# Target sequence (Q9NPC2 whole entry, looked up): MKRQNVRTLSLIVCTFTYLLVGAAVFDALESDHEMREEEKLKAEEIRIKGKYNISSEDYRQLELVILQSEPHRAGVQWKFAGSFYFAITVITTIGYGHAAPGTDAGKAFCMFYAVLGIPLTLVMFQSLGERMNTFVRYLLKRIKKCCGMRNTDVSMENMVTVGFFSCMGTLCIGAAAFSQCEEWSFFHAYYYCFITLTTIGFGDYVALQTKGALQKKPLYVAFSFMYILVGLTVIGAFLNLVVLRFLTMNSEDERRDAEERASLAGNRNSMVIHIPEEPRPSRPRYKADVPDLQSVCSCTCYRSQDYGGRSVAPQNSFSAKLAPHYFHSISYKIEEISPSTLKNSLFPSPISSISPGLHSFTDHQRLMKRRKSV
# KCNK3 inh = human KCNK3 channel inhibitors, primary screen, CHO cells, FluxOR thallium flux, B-score; Potassium channel subfamily K member 3 (Homo sapiens), O14649; FluxOR fluorescence; stronger effect = lower value; B-score at 10 µM; 340,000 compounds, 0.84% hits;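 active means B-score under library mean minus 4 SD, starting fluorescence ratio at most library mean plus 5 SD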;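 further: more negative B-score means stronger inhibition of thallium flux through KCNK3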
# hERG rescue = hERG rescue from dofetilide block, primary screen, cell-based, CHO-hERG, FluxOR thallium flux, dofetilide IC70; dofetilide IC70 present; activation (rescue from dofetilide block), less the hit threshold, % at 10 µM; 310,000 compounds, 0.51% hits; AID 1511, 2009;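 active means activation above the mean of controls blocked by dofetilide plus 5 SD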;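 further: thallium influx through hERG after potassium depolarization seen as dye fluorescence rise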
# Kir21 inh = inhibitors of mouse Kir2.1 inward-rectifier potassium channel; Inward rectifier potassium channel 2 (Mus musculus), P35561; HEK293-Kir2.1, FluxOR thallium flux fluorescence; stronger effect = lower value; B-score at 10 µM; 310,000 compounds, 0.85% hits; AID 1672, 2009;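 active means fluorescence ratio B-score at or below minus 3 SD of library scores, with starting-brightness B-score within 2 SD, cut at about -4.2 in these data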;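 further: channel flux triggered by added potassium and thallium sulfate stimulus; B-score of peak minus minimum fluorescence over baseline after thallium stimulus; more negative B-score means stronger Kir2.1 block with less thallium influx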
# Numbers without * were called inactive; i = inactive; . = no result given. In the library only some 3.7% were active in any assay of this set; here they are far more common.
SMILES,KCNQ1 inh,KCNQ1 act,KCNK9 inh,KCNK3 inh,hERG rescue,Kir21 inh
CC[C@@]1(C(=O)OC)N[C@H](CN(C)C(=O)Nc2ccc(Cl)cc2)[C@@H]2C(=O)N(Cc3ccccc3)C(=O)[C@@H]21,.,.,.,i,.,.
O=C(Nc1nnc(-c2ccncc2)o1)c1ccccc1,i,i,i,i,-8,1.1
CCOC(=O)C1CCCN(C(=O)c2cc(Cl)ccc2Cl)C1 (stereo unspecified),i,i,i,i,-6,-0.73
O=C(c1ccccc1)n1c(=O)c(F)cn(COCCBr)c1=O,i,i,i,i,-8,0.01
O=C(C[C@@H]1C/C=C\CC[C@H](Cc2ccc(F)cc2)C(=O)OC[C@@H]2CCCN2C1=O)N[C@H](CO)Cc1ccccc1,.,.,.,i,.,.
COc1ccccc1CNC(=S)Nc1ccc(F)cc1,i,i,i,i,-2,-4.7*
CC(C)N1CCc2c(sc(NC(=O)c3ccc(C(=O)c4ccccc4)cc3)c2C(N)=O)C1,i,i,i,i,-29,-0.61
Cc1cc(C)n(CC(=O)NNC(=O)c2ccc(S(C)(=O)=O)cc2)n1,.,.,.,i,.,.
NS(=O)(=O)c1ccc(N2N=C(c3ccccc3)CC2c2ccc(F)cc2)cc1 (stereo unspecified),6*,i,-7.7*,i,-10,1.3
COc1ccccc1NC(=O)CSCC(=O)N1c2ccccc2CCc2ccccc21,i,i,-7.1*,i,-10,-0.69
O=C(CSc1nnc(SCc2cccc3ccccc23)s1)N/N=C/C=C/c1ccccc1[N+](=O)[O-],i,i,-7.5*,i,-14,-0.12
CC(C)(C)c1ccc(C(=O)NC(=S)N2CCCCCC2)cc1,i,22*,i,i,8.4*,1.7
CC1(C)CC(N2CCN(Cc3ccccc3)CC2)=CC(=[N+]2CCCCC2)C1,i,i,i,i,-12,0.17
CCC(=O)c1ccc(OCC(=O)OCC(=O)N2CCCc3ccccc32)cc1,i,i,i,i,-18,-1.6
C/C(=N\Oc1cccc(F)n1)c1ccc(Cl)cc1Cl,6*,i,i,i,-8,0.34
COc1cc([N+](=O)[O-])ccc1NC(=O)NCC1CCN(Cc2ccc(Cl)cc2)CC1,i,i,i,i,-13,-5.6*
Cc1cc(C)c(C(=O)COC(=O)c2cccc(S(=O)(=O)NCc3ccccc3)c2)cc1C,i,i,i,i,-7,-4.3*
CN1CCN(CCCNC(=O)c2ccc(/C=C3\Sc4ccccc4N(Cc4ccc(F)cc4)C3=O)cc2)CC1,6*,i,i,i,-42,-0.43
O=C(N/N=C\c1c(O)ccc2ccccc12)c1ccc(S(=O)(=O)N2CCCCC2)cc1,6*,i,i,i,-15,-2.4
CCN(CC)/C(=N\S(=O)(=O)c1ccc(F)cc1)c1ccccc1,i,i,i,i,-5,-0.38
COCc1cc(C)nc(SCc2ccc([N+](=O)[O-])cc2)c1C#N,i,i,i,i,-8,-0.16
Cc1nc(N2CCCCC2)c2c(-c3cccs3)csc2n1,i,i,-7.3*,i,-22,-0.3
COc1ccc(C2CC(c3ccccc3)=NN2c2ccc(S(N)(=O)=O)cc2)cc1 (stereo unspecified),i,i,i,i,-10,0.18
CC(NC(=O)c1cccs1)C(S)c1ccccc1 (stereo unspecified),i,i,-6.6*,i,-6,-0.77
C=CCNCCCOc1ccc(C(C)(C)c2ccccc2)cc1,i,i,i,i,-11,-8.6*
SMILES,KCNQ1 inh,KCNQ1 act,KCNK9 inh,KCNK3 inh,hERG rescue,Kir21 inh
CC(=O)Nc1cccc2ccc(O)cc12,.,.,.,i,.,.
O=S(=O)(c1ccc(Cl)cc1)N1CCCc2ccccc21,i,i,i,i,-7,-4.6*
N#C/C(=C(/O)COC(=O)c1ccc(C#N)cc1)c1nc2ccccc2s1,6*,i,i,i,-1,0
c1ccc2c(c1)Nc1cc3ccccc3cc1O2,.,.,.,i,.,.
O=C(COC(=O)C1=NN(c2ccccc2)C(=O)CC1)Nc1nc(-c2ccc(F)cc2)cs1,.,.,.,i,.,.
C/C=C(/C)C(=O)O[C@@H]1c2c(ccc3ccc(=O)oc23)OC(C)(C)[C@@H]1OC(=O)/C(C)=C\C,i,i,-7.4*,i,-6,0.43
CCOc1ccc(N2CC(C(=O)NCC(=O)Nc3ccc(F)c(F)c3F)CC2=O)cc1 (stereo unspecified),.,.,.,i,.,.
O=C1CC(c2ccco2)CC(O)=C1C=Nc1cc(Cl)ccc1O (stereo unspecified),6*,i,i,i,-17,0.88
CC(=O)Nc1ccc(S(=O)(=O)NCC2CCC(C(=O)NC(C)c3ccc4c(c3)OCCO4)CC2)cc1 (stereo unspecified),i,i,i,.,-8,1.1
CCN(C(=O)COC(=O)c1cccc(S(=O)(=O)N(C)C)c1)c1c(N)n(Cc2ccccc2)c(=O)[nH]c1=O,.,.,.,i,.,.
Cc1cc(C)cc(NC(=O)OCCN2CCN(Cc3ccccc3)CCC2=O)c1,i,i,i,i,-11,0.97
CCOC(=O)Cn1c(=NC(=O)CSC(C)=O)sc2cc(OC)ccc21,i,i,-8.1*,i,-11,0.52
Cn1nc(-c2ccccc2)c(CSc2ccccc2Cl)c1Cl,i,i,-7.6*,i,-4,-0.04
CC1=CC(C#N)(C#N)C(C#N)(C#N)C(c2ccccc2)N1 (stereo unspecified),i,i,i,.,-10,-0.36
